Measurements published in PubChem BioAssay.
Active and inactive are the calls of the source.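 Rule for the calls, unless noted: active = fluorescence slope higher than the sample average by over 3 SD (cut at about -0.22 in these data, passing the limit was not always enough); inactive = the rest.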

Experiments:
[1] = inhibitors of TNFa-induced NFkB p65 translocation, primary screen, imaging, HUVEC, MLSMR starter and 10KST1 sets (AID 438;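 active = inhibition above 20% together with a positive visual image hit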;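 note: compound added about 3h40 before a 20 min TNFalpha stimulation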;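 for inhibition: signal is the nuclear over cytoplasmic p65 intensity ratio per well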); conditions: HUVEC TNFa-induced p65 nuclear translocation; cell count: measured here: nuclei count (cytotoxicity indicator), at 2.08 µM; inhibition: at 2 µM, stronger effect = higher value, 0% TNFa-plus-vehicle, 100% no-TNFa wells
[2] = endothelial E-selectin expression blockers – imaging, HUVEC, immunofluorescence, MLSMR starter and 10KST1 sets, primary screen (AID 487;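 active = visually confirmed hit in the image check and inhibition above 20%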;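 for inhibition: signal is fraction of cell area covered by stained E-selectin grains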;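 for nuclei count: 100% = median nuclei count of all wells on the same plate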); conditions: HUVEC TNFalpha-induced E-selectin immunofluorescence imaging, at 2 µM; inhibition: stronger effect = higher value; nuclei count: measured here: cell number, toxicity
[3] = Primary imaging screen for DUSP6 inhibitors that restore phospho-Erk in transfected HeLa cells, chemical complementation (AID 609;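 active = compounds giving at least 50% inhibition in the cell-based MKP-3 phosphatase rescue imaging test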;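 for inhibition: phospho-Erk level distribution per well compared with pooled transfected vehicle control wells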); conditions: HeLa MKP-3 transfected, phospho-Erk imaging KS statistic, at 10 µM, cells stimulated with TPA for 15 min
[4] = target: Dual specificity protein phosphatase 6 (Homo sapiens) (UniProt Q16828); experiment: as above; conditions: HeLa MKP-3 transfected, phospho-Erk imaging KS statistic; at 10 µM; stronger effect = higher value; cells stimulated with TPA for 15 min
[5] = target: Voltage-gated potassium channel subunit beta-2 (Rattus norvegicus) (UniProt P62483); experiment: inhibitors of rat Kvbeta2 reductase activity – biochemical, NADPH fluorescence, primary screen (AID 622); conditions: recombinant KvBeta, 4-cyanobenzaldehyde reduction, at 10 µM, stronger effect = higher value;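 note: slope of raw intensity against log time taken from 70 to 1610 s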
[6] = target: Voltage-gated potassium channel subunit beta-2 (Rattus norvegicus) (UniProt P62483); experiment: enhancers of rat Kvbeta2 NADPH turnover – biochemical, NADPH fluorescence, primary screen (AID 623;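 active = NADPH fluorescence slope more negative than the mean of all samples by about 3 SD, 99.7% confidence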;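 note: fluorescence intensity change per second fitted from 20 to 320 s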); conditions: Recombinant KvBeta, NADPH fluorescence decrease slope, 10 min; at 10 µM; stronger effect = lower value
[7] = target: Alpha-2C adrenergic receptor (Homo sapiens) (UniProt P18825); experiment: compounds altering alpha2C-coupled GIRK flux – cell-based, HEK293 alpha2C/GIRK1/2, thallium flux, primary screen (AID 624;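 active = fluorescence slope after compound addition differing from the mean of all screened samples at 99.7% confidence, in either direction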;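 note: slope of fluorescence ratio to pre-addition baseline per second over 15 to 24 s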); conditions: thallium flux BTC fluorescence, at 10 µM, actives lie on both sides
[8] = inhibitors of larval lipid processing in zebrafish, primary screen, whole organism, PED6 fluorescence, gall bladder and intestine (AID 686;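 active = a full or partial loss of lipid-probe fluorescence in the fish gall bladder, intestine or both, judged by eye; inactive = no fluorescence loss, or compound toxic to the fish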;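 note: larvae 5 to 7 days old with five fish per well; signal comes from phospholipase A2 cleavage of quenched PED6 carried via bile; overnight exposure to compound and PED6 before scoring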); conditions: Zebrafish larvae PED6 lipid processing, fluorescence scoring; screened at 20 µM (by protocol)
Summary of the method: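 system = live zebrafish larvae aged 5-7 days, whole organism | probe or stimulus = ingested quenched lipid PED6 at 100 nM | doses = 20 µM single dose | timing = overnight exposure | detection = fluorescence microscopy with visual scoring of gall bladder and intestine | read-out = visual per-well fluorescence inhibition score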

[9] = loss of swimming-algae plug formation – whole organism, Chlamydomonas reinhardtii, WT vs cilia-less mutant, absorbance, 96-well, primary screen (AID 463189;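 active = inhibition at or above 50% relative to wild type and mutant plate controls; inactive = inhibition below 50%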;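 note: 0% = wild type cc124 cells in DMSO and 100% = ciliumless bld1 mutant cells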); conditions: Chlamydomonas reinhardtii gravitaxis, OD600 absorbance, 2 days; at 10 µM; stronger effect = higher value
[10] = measured here: cell density z-score
[11] = measured here: nuclear c-Myc green intensity z-score
[12] = measured here: nuclear pErk red intensity z-score, stronger effect = higher value

Chain of Alpha-2C adrenergic receptor (Homo sapiens) (P18825 whole entry, looked up): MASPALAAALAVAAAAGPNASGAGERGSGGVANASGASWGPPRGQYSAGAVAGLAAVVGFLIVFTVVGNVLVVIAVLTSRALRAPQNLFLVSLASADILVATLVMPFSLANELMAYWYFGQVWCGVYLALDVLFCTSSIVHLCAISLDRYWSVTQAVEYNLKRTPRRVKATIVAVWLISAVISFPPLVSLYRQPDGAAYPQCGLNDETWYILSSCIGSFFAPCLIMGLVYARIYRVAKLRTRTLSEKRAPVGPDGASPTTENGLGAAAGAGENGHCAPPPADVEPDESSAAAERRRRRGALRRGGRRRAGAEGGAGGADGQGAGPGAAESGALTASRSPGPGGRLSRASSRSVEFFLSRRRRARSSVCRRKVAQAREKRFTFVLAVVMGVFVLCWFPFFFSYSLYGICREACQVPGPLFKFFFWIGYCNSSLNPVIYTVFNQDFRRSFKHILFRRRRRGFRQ
Chain of Voltage-gated potassium channel subunit beta-2 (Rattus norvegicus) (P62483 whole entry, looked up): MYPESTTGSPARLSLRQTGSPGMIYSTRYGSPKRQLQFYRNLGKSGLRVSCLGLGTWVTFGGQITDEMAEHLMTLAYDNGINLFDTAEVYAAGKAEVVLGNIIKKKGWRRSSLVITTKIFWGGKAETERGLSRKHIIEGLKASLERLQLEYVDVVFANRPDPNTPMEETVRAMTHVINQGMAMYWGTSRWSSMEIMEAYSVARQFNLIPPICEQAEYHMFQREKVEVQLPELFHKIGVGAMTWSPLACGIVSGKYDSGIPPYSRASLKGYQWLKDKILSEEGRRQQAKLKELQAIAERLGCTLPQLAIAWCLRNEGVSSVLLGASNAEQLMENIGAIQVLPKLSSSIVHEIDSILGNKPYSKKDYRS
Chain of Dual specificity protein phosphatase 6 (Homo sapiens) (Q16828 whole entry, looked up): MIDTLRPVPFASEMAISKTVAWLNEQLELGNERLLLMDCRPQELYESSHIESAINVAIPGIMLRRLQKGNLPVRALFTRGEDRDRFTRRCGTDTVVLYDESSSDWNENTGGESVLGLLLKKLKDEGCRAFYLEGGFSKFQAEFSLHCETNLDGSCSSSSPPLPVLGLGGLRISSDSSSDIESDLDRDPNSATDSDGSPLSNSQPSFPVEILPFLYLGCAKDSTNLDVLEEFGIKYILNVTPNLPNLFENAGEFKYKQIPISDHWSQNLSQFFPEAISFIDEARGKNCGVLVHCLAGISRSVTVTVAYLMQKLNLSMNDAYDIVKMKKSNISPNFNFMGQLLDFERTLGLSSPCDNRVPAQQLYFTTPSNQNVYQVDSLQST

| SMILES | cell count [1] | inhibition [1] | inhibition [2] | nuclei count [2] [%] | z-score [3, 10] | z-score [3, 11] | z-score [3, 12] | inhibition [4] | fluorescence slope [5] | NADPH fluorescence slope [6] | slope [7] | outcome [8] | inhibition [9] |
| --- | --- | --- | --- | --- | --- | --- | --- | --- | --- | --- | --- | --- | --- |
| Cc1ccc2c(c1)C(CCN)C(=O)N2Cc1ccccc1 (stereo not drawn) | 622 | -12.2% (inactive) | -11.3% (inactive) | 154 | 0.106 | 0.432 | 0.437 | -15% (inactive) | -0.424 (inactive) | -3.4e-05 (inactive) | 0.00511 (inactive) | inactive | 9.26% (inactive) |
| COc1ccc(OC)c2c(N)c(C#N)c(C(F)(F)C(F)(F)F)nc12 | 295 | -8.5% (inactive) | 9% (inactive) | 85.5 | 1 | -1.13 | -0.419 | 21% (inactive) | -0.402 (inactive) | -3.3e-05 (inactive) | 0.00519 (inactive) | inactive | -13.9% (inactive) |
| COc1ccc(/C(O)=C2/C(=O)C(=O)N(c3ncccn3)C2c2ccc(OC)c(OC)c2)cc1 (stereo not drawn) | 584 | -2.6% (inactive) | -34.9% (inactive) | 176 | -1.58 | 0.795 | 2.34 | 0.671% (inactive) | -0.352 (inactive) | -4.6e-05 (inactive) | 0.0049 (inactive) | inactive | 3.9% (inactive) |
| Cc1c([C@H]2[C@@H](CC#N)C2(C)C)c2ccccc2n1C | 637 | -3.8% (inactive) | -51.3% (inactive) | 153 | -0.588 | 0.872 | 0.83 | -6.48% (inactive) | -0.536 (inactive) | -9.2e-05 (inactive) | 0.00537 (inactive) | inactive | 11.5% (inactive) |
| O=C(Nc1ccc2c(c1)OCO2)c1cc2n(n1)C(C(F)(F)F)CC(c1ccccc1)N2 (stereo not drawn) | 415 | -5.8% (inactive) | 33.8% (inactive) | 65.6 | -0.336 | 0.972 | -0.0303 | 7.48% (inactive) | -0.544 (inactive) | -7.9e-05 (inactive) | 0.00462 (inactive) | inactive | -16.3% (inactive) |
| Cc1cc(C)c(C#N)c(SCC(=O)NC2CC2)n1 | 646 | -7.6% (inactive) | -12% (inactive) | 154 | 2.42 | -0.939 | 0.0715 | 2.92% (inactive) | -0.444 (inactive) | -5.6e-05 (inactive) | 0.00581 (inactive) | inactive | 0.954% (inactive) |
| CC(C)Oc1ccc(/C(O)=C2/C(=O)C(=O)N(CCN(C)C)C2c2ccco2)cc1 (stereo not drawn) | 481 | -1% (inactive) | -6.9% (inactive) | 112 | -0.569 | -0.19 | -0.239 | -1.12% (inactive) | -0.324 (inactive) | 1.4e-05 (inactive) | 0.00581 (inactive) | inactive | 6.02% (inactive) |
| CC1CN(C2CCN(S(=O)(=O)c3ccc4ccccc4c3)CC2)CC(C)O1 (stereo not drawn) | 396 | -19.4% (inactive) | -273% (inactive) | 173 | 0.701 | -1.69 | 1.26 | -0.159% (inactive) | -0.389 (inactive) | -3.5e-05 (inactive) | 0.00656 (inactive) | inactive | 110% (active) |
| COC(=O)C1=C(C)OC(N)=C(C#N)C1c1ccc(OC)c(OC)c1OC (stereo not drawn) | 401 | -10.3% (inactive) | -52.9% (inactive) | 104 | 0.861 | -0.767 | -0.967 | 26.5% (inactive) | -0.557 (inactive) | -8.1e-05 (inactive) | 0.00455 (inactive) | inactive | 42.2% (inactive) |
| C=CCn1c(SCc2c(F)c(F)c(F)c(F)c2F)nc(O)cc1=O | 615 | -1.1% (inactive) | -11.1% (inactive) | 149 | 1.68 | -0.511 | 0.131 | 7.83% (inactive) | -0.502 (inactive) | -0.00012 (inactive) | 0.00491 (inactive) | inactive | 8.12% (inactive) |
| CCN(CC)CCCn1c(C)cc2c(c1=O)C(c1cccc(Cl)c1)C(C#N)=C(N)O2 (stereo not drawn) | 448 | 13.8% (inactive) | -49.3% (inactive) | 146 | -0.339 | 0.269 | 1.37 | 2.46% (inactive) | -0.388 (inactive) | -4.3e-05 (inactive) | 0.00525 (inactive) | inactive | -6.29% (inactive) |
